The EC50 is the midpoint of the concentration-response curve. What is called CC50 is the concentration giving 50% cytotoxicity. High values mean better tolerance by the cells, low ones harm at low concentration.

Drawing on ChEMBL document CHEMBL1152662, “Synthesis and biological evaluation of novel 2-(substituted phenylaminocarbonylmethylthio)-6-(2,6-dichlorobenzyl)-pyrimidin-4(3H)-ones as potent HIV-1 NNRTIs” (Bioorg Med Chem, 2009), this text covers EC50, CC50 and selectivity ratio for 17 compounds.

Data set [1] concerns Human immunodeficiency virus 1. The data set can be described thus: Antiviral activity against HIV1 3B infected in human MT4 cells assessed as inhibition of virus-induced cytopathic effect after 5 days by MTT assay. It is filed as functional, organism-based. The conditions noted are these: Human immunodeficiency virus 1, 3B, MT4, 120 h. In outline: (§1)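 Compounds added at start in triplicate wells (stocks at 10× final) as serial fivefold dilutions; MT-4 cells at 6 × 10⁵ cells/mL infected with HIV-1 IIIB or HIV-2 ROD. Viability read by MTT 5 days post-infection at 540 and 690 nm, median OD of three wells. EC50 is the concentration giving 50% protection against virus-induced cytotoxicity.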
(In general: Protection from cytopathic effect is a common read-out in antiviral testing.)

The test system of data set [2] is Human immunodeficiency virus 2. The data set can be described thus: Antiviral activity against HIV2 ROD infected in human MT4 cells assessed as inhibition of virus-induced cytopathic effect after 5 days by MTT assay. The class given is functional, organism-based. The conditions noted are these: Human immunodeficiency virus 2, ISOLATE ROD, MT4, 120 h. Put shortly:
as §1

Data set [3] is described as follows: Cytotoxicity against mock-infected human MT4 cells after 5 days by MTT assay. It is filed as cell-based. Put shortly:
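Mock-infected MT-4 cells (6 × 10⁵ cells/mL) exposed in triplicate to serial fivefold dilutions, added at start from stocks at 10× final concentration. Viability measured by MTT after 5 days, absorbance at 540 and 690 nm, median OD of three wells. CC50 is the concentration lowering OD540 of mock-infected control by 50%.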

Data set [4] can be described thus: Selectivity index, ratio of CC50 for mock-infected human MT4 cells to EC50 for HIV1 3B infected in human MT4 cells. It is filed as toxicity, cell-based. As to conditions: read-out: Ratio CC50/EC50. Put shortly:
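Selectivity index calculated as CC50 over EC50, both from 5-day MTT viability readings in MT-4 cells, mock-infected or HIV-1 IIIB-infected, run in parallel triplicate wells.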

As for `O=C(CSc1nc(Cc2c(Cl)cccc2Cl)cc(=O)[nH]1)Nc1ccc(F)c(F)c1`, the EC50 in data set [1] and in data set [2] was greater than 274 µM each time. The CC50 at 120 h in data set [3] was greater than 274 µM. Besides, in data set [4], the selectivity ratio was no less than 1.

With `O=C(CSc1nc(Cc2c(Cl)cccc2Cl)cc(=O)[nH]1)Nc1ccc(Cl)c(Cl)c1`, the results for the EC50 in data set [1] and in data set [2] were no less than 84.6 µM and greater than 19.6 µM, respectively. Also, it took 19.6 µM to reach half-maximal cytotoxicity in data set [3] (CC50 at 120 h).

In the case of `O=C(CSc1nc(Cc2c(Cl)cccc2Cl)cc(=O)[nH]1)Nc1ccc(F)c(Cl)c1`, the EC50 in data set [1] and in data set [2] was greater than 264 µM throughout. This compound also had a CC50 at 120 h in data set [3] greater than 264 µM. Further, in data set [4], the selectivity ratio was less than 1.

For the compound `COc1ccc(NC(=O)CSc2nc(Cc3c(Cl)cccc3Cl)c(C)c(=O)[nH]2)cc1`, the EC50 in data set [1] was 2.74 µM; in data set [2], greater than 10.8 µM. This compound gave a CC50 at 120 h in data set [3] of 10.8 µM. Besides, in data set [4], the selectivity ratio was 4.

With `O=C(CSc1nc(Cc2c(Cl)cccc2Cl)cc(=O)[nH]1)Nc1ccc([N+](=O)[O-])cc1`, the EC50 in data set [1] is 2.07 µM; in data set [2], greater than 269 µM. Further, the CC50 at 120 h in data set [3] is greater than 269 µM. For the same compound, in data set [4], the selectivity ratio was greater than 130.

Regarding `COc1ccc(NC(=O)CSc2nc(Cc3c(Cl)cccc3Cl)cc(=O)[nH]2)cc1OC`, the figures for the EC50 in data set [1] and in data set [2] were 4.48 µM and greater than 166 µM, respectively. In addition, in data set [3], the CC50 at 120 h came out at 166 µM. The selectivity ratio in data set [4] was 28.

Take `Cc1c(Cc2c(Cl)cccc2Cl)nc(SCC(=O)Nc2ccc(F)c(F)c2)[nH]c1=O`: the concentration for a half-maximal effect (EC50) was 0.69 µM in data set [1] and greater than 266 µM in data set [2]. In data set [3], this compound yielded a CC50 at 120 h greater than 266 µM. Further, in data set [4], the selectivity ratio was greater than 387.

For the compound `Cc1ccc(NC(=O)CSc2nc(Cc3c(Cl)cccc3Cl)cc(=O)[nH]2)cc1`, the EC50 was 0.88 µM in data set [1] and greater than 47.4 µM in data set [2]. Besides, in data set [3], the half-maximal cytotoxic concentration (CC50) at 120 h was no less than 47.4 µM. Also, the selectivity ratio in data set [4] was no less than 54.

Take `Cc1c(Cc2c(Cl)cccc2Cl)nc(SCC(=O)Nc2ccc(Br)cc2)[nH]c1=O`: the concentration giving a half-maximal response (EC50) was 0.18 µM in data set [1] and greater than 244 µM in data set [2]. In data set [3], this compound registered a CC50 at 120 h greater than 244 µM. Further, the selectivity ratio in data set [4] was greater than 1330.

As for `COc1ccc(NC(=O)CSc2nc(Cc3c(Cl)cccc3Cl)cc(=O)[nH]2)cc1`, the EC50 in data set [1] was 0.92 µM; in data set [2], greater than 25.2 µM. The compound further came in with a CC50 at 120 h in data set [3] of 25.5 µM. In addition, the selectivity ratio in data set [4] is 28.

As for `Cc1c(Cc2c(Cl)cccc2Cl)nc(SCC(=O)Nc2ccc(Cl)cc2)[nH]c1=O`, the figures for the EC50 in data set [1] and in data set [2] were 0.32 µM and greater than 267 µM, respectively. Also, the CC50 at 120 h in data set [3] is greater than 267 µM. Moreover, the selectivity ratio in data set [4] was greater than 836.

As for `COc1ccc(NC(=O)CSc2nc(Cc3c(Cl)cccc3Cl)c(C)c(=O)[nH]2)cc1OC`, the EC50 in data set [1] was 1.45 µM; in data set [2], greater than 253 µM. This compound yielded a CC50 at 120 h in data set [3] greater than 253 µM. Also, the selectivity ratio in data set [4] is greater than 175.

Regarding `O=C(CSc1nc(Cc2c(Cl)cccc2Cl)cc(=O)[nH]1)Nc1ccc(Br)cc1`, the EC50 in data set [1] was 0.74 µM; in data set [2], greater than 22.8 µM. The CC50 at 120 h in data set [3] is 22.8 µM. Moreover, the selectivity ratio in data set [4] turned out to be 31.

Take `Cc1c(Cc2c(Cl)cccc2Cl)nc(SCC(=O)Nc2ccc([N+](=O)[O-])cc2)[nH]c1=O`: the figures for the EC50 in data set [1] and in data set [2] were 0.99 µM and no less than 45.8 µM, respectively. Also, the CC50 at 120 h in data set [3] is greater than 261 µM. For the same compound, the selectivity ratio in data set [4] is greater than 264.

As for `Cc1c(Cc2c(Cl)cccc2Cl)nc(SCC(=O)Nc2ccc(F)c(Cl)c2)[nH]c1=O`, the EC50 in data set [1] was no less than 41.1 µM; in data set [2], greater than 257 µM. The compound also came in with a CC50 at 120 h in data set [3] greater than 257 µM. In data set [4], the selectivity ratio was no less than 1.

Take `Cc1c(Cc2c(Cl)cccc2Cl)nc(SCC(=O)Nc2ccc(Cl)c(Cl)c2)[nH]c1=O`: the EC50 is no less than 2.82 µM in data set [1] and greater than 248 µM in data set [2]. In data set [3], the CC50 at 120 h was greater than 248 µM. Further, the selectivity ratio in data set [4] is no less than 88.

Regarding `O=C(CSc1nc(Cc2c(Cl)cccc2Cl)cc(=O)[nH]1)Nc1ccc(Cl)cc1`, the EC50 in data set [1] is 0.95 µM; in data set [2], greater than 24.8 µM. For the same compound, it took 24.8 µM to reach half-maximal cytotoxicity in data set [3] (CC50 at 120 h). Moreover, in data set [4], the selectivity ratio amounted to 23.
